According to ChEMBL document CHEMBL1156920, “Structural analogues of schweinfurthin F: probing the steric, electronic, and hydrophobic properties of the D-ring substructure” (Bioorg Med Chem, 2010):

Tests used:
[1] = Growth inhibition of human […] cells; assay type: functional
[2] = test system: SF-539; experiment: Growth inhibition of human SF539 cells; assay type: functional
[3] = test system: HL-60(TB); experiment: Growth inhibition of human HL-60(TB) cells; assay type: functional
[4] = test system: SF-268; experiment: Growth inhibition of human SF268 cells; assay type: functional
[5] = test system: T47D; experiment: Growth inhibition of human T47D cells; assay type: functional
[6] = test system: CCRF-CEM; experiment: Growth inhibition of human CCRF-CEM cells; assay type: functional
[7] = test system: HOP-92; experiment: Growth inhibition of human HOP92 cells; assay type: functional
[8] = test system: HCC 2998; experiment: Growth inhibition of human HCC2998 cells; assay type: functional
[9] = test system: SF-295; experiment: Growth inhibition of human SF295 cells; assay type: functional
[10] = test system: NCI/ADR-RES; experiment: Growth inhibition of human NCI/ADR-RES cells; assay type: functional
[11] = test system: OVCAR-5; experiment: Growth inhibition of human OVCAR5 cells; assay type: functional
[12] = test system: PC-3; experiment: Growth inhibition of human PC3 cells; assay type: functional
[13] = test system: CAKI-1; experiment: Growth inhibition of human Caki1 cells; assay type: functional
[14] = test system: SNB-75; experiment: Growth inhibition of human SNB75 cells; assay type: functional
[15] = test system: HCT-116; experiment: Growth inhibition of human HCT116 cells; assay type: functional
[16] = test system: SK-MEL-2; experiment: Growth inhibition of human SK-MEL-2 cells; assay type: functional
[17] = test system: SF-295; experiment: Cytotoxicity against human SF295 cells after 44 hrs by MTT assay; assay type: functional, cell-based; conditions: SF-295, 44 h
Summary of the method: (§1)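 SF-295 cells cultured in RPMI 1640 and A549 cells in F-12, each with 10% FBS, penicillin–streptomycin, amphotericin B and L-glutamine, at 37 °C in 5% CO2. Cells were grown to 60% confluency, then treated for 44 h. Medium was replaced with medium containing 0.06 mg/mL MTT (phenol red-free RPMI for SF-295) for 4 h. Acid/Triton/isopropanol stop solution was added, plates incubated overnight at 37 °C, OD read at 540 and 650 nm, and EC50 calculated.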

[18] = test system: SR; experiment: Growth inhibition of human SR cells; assay type: functional
[19] = test system: EKVX; experiment: Growth inhibition of human EKVX cells; assay type: functional
[20] = test system: MOLT-4; experiment: Growth inhibition of human MOLT4 cells; assay type: functional
[21] = test system: A549; experiment: Cytotoxicity against human A549 cells after 44 hrs by MTT assay; assay type: functional, cell-based; conditions: A549, 44 h; summary of the method: as §1
[22] = test system: UO-31; experiment: Growth inhibition of human UO31 cells; assay type: functional
[23] = test system: NCI-H226; experiment: Growth inhibition of human NCI-H226 cells; assay type: functional
[24] = test system: ACHN; experiment: Growth inhibition of human ACHN cells; assay type: functional
[25] = test system: KM12; experiment: Growth inhibition of human KM12 cells; assay type: functional
[26] = test system: UACC-257; experiment: Growth inhibition of human UACC257 cells; assay type: functional
[27] = test system: OVCAR-4; experiment: Growth inhibition of human OVCAR4 cells; assay type: functional
[28] = test system: A549; experiment: Growth inhibition of human A549 cells; assay type: functional
[29] = test system: SN12C; experiment: Growth inhibition of human SN12C cells; assay type: functional
[30] = test system: NCI-H522; experiment: Growth inhibition of human NCI-H522 cells; assay type: functional
[31] = test system: HT-29; experiment: Growth inhibition of human HT-29 cells; assay type: functional
[32] = test system: LOX IMVI; experiment: Growth inhibition of human LOXIMVI cells; assay type: functional
[33] = test system: UACC-62; experiment: Growth inhibition of human UACC62 cells; assay type: functional
[34] = test system: RXF 393; experiment: Growth inhibition of human RXF393 cells; assay type: functional
[35] = test system: U-251; experiment: Growth inhibition of human U251 cells; assay type: functional
[36] = test system: OVCAR-3; experiment: Growth inhibition of human OVCAR-3 cells; assay type: functional
[37] = test system: IGROV-1; experiment: Growth inhibition of human IGROV1 cells; assay type: functional
[38] = test system: SK-OV-3; experiment: Growth inhibition of human SKOV3 cells; assay type: functional
[39] = test system: NCI-H23; experiment: Growth inhibition of human NCI-H23 cells; assay type: functional
[40] = test system: MDA-MB-468; experiment: Growth inhibition of human MDA-MB-468 cells; assay type: functional
[41] = test system: Malme-3M; experiment: Growth inhibition of human MALME-3M cells; assay type: functional
[42] = test system: SK-MEL-5; experiment: Growth inhibition of human SK-MEL-5 cells; assay type: functional
[43] = read-out: pLC50 (the source's name) (converted)

COc1cc(CCc2cc(O)c(C/C=C(\C)CC/C=C(\C)CO)c(O)c2)cc2c1O[C@]1(C)CC[C@@H](O)C(C)(C)[C@H]1C2
GI50 [1]: 1.45 µM
LC50 [1]: > 100 µM
TGI ([1]; read-out: pTGI (converted)): 7.24 µM
GI50 [2]: 2.29 µM
LC50 [2]: 33.9 µM
TGI ([2]; read-out: pTGI (converted)): 11.7 µM
GI50 [3]: 3.02 µM
CC50 [3, 43]: 95.5 µM
TGI ([3]; read-out: pTGI (converted)): 12.6 µM
GI50 [4]: 6.03 µM
LC50 [4]: 87.1 µM
TGI ([4]; read-out: pTGI (converted)): 25.7 µM
GI50 [5]: 5.89 µM
CC50 [5, 43]: > 100 µM
TGI ([5]; read-out: pTGI (converted)): 35.5 µM
GI50 [6]: 4.07 µM
CC50 [6, 43]: > 100 µM
TGI ([6]; read-out: pTGI (converted)): 45.7 µM
GI50 [7]: 7.41 µM
LC50 [7]: > 100 µM
TGI ([7]; read-out: pTGI (converted)): 47.9 µM
GI50 [8]: 6.17 µM
TGI ([8]; read-out: pTGI (converted)): 25.1 µM
GI50 [9]: 2.51 µM
LC50 [9]: 45.7 µM
TGI ([9]; read-out: pTGI (converted)): 10 µM
GI50 [10]: 17.4 µM
CC50 [10, 43]: > 100 µM
TGI ([10]; read-out: pTGI (converted)): 61.7 µM
GI50 [11]: 20.9 µM
LC50 (lethal concentration, 50% cell kill) [11]: > 100 µM
TGI ([11]; read-out: pTGI (converted)): 66.1 µM
GI50 [12]: 5.5 µM
CC50 [12, 43]: > 100 µM
TGI ([12]; read-out: pTGI (converted)): 77.6 µM
GI50 [13]: 4.37 µM
LC50 [13]: > 100 µM
TGI ([13]; read-out: pTGI (converted)): 21.9 µM
GI50 [14]: 1.7 µM
LC50 [14]: > 100 µM
TGI ([14]; read-out: pTGI (converted)): 10.7 µM
GI50 [15]: 3.47 µM
CC50 [15, 43]: 40.7 µM
TGI ([15]; read-out: pTGI (converted)): 13.2 µM
GI50 [16]: 3.89 µM
LC50 [16]: 75.9 µM
TGI ([16]; read-out: pTGI (converted)): 17.4 µM
EC50 [17]: > 10 µM
GI50 [18]: 2.09 µM
LC50 [18]: 66.1 µM
TGI ([18]; read-out: pTGI (converted)): 7.59 µM
GI50 [19]: 5.75 µM
LC50 [19]: > 100 µM
TGI ([19]; read-out: pTGI (converted)): 33.1 µM
GI50 [20]: 1.7 µM
LC50 [20]: 97.7 µM
TGI ([20]; read-out: pTGI (converted)): 7.59 µM
EC50 [21]: > 10 µM
GI50 [22]: 3.47 µM
CC50 [22, 43]: > 100 µM
TGI ([22]; read-out: pTGI (converted)): 20 µM
GI50 [23]: 13.2 µM
LC50 [23]: > 100 µM
TGI ([23]; read-out: pTGI (converted)): 66.1 µM
GI50 [24]: 5.25 µM
CC50 [24, 43]: > 100 µM
TGI ([24]; read-out: pTGI (converted)): 35.5 µM
GI50 [25]: 4.17 µM
LC50 [25]: 91.2 µM
TGI ([25]; read-out: pTGI (converted)): 18.6 µM
GI50 [26]: 6.61 µM
LC50 [26]: > 100 µM
TGI ([26]; read-out: pTGI (converted)): 28.2 µM
GI50 [27]: 11.5 µM
CC50 [27, 43]: > 100 µM
TGI ([27]; read-out: pTGI (converted)): 45.7 µM
GI50 [28]: 4.9 µM
LC50 (50% lethal concentration) [28]: > 100 µM
TGI ([28]; read-out: pTGI (converted)): 95.5 µM
GI50 [29]: 7.59 µM
LC50 [29]: > 100 µM
TGI ([29]; read-out: pTGI (converted)): 52.5 µM
GI50 [30]: 5.25 µM
LC50 (50% lethal concentration) [30]: > 100 µM
TGI ([30]; read-out: pTGI (converted)): 29.5 µM
GI50 [31]: 7.94 µM
LC50 (50% lethal concentration) [31]: 87.1 µM
TGI ([31]; read-out: pTGI (converted)): 26.3 µM
GI50 [32]: 4.47 µM
LC50 [32]: 46.8 µM
TGI ([32]; read-out: pTGI (converted)): 16.6 µM
GI50 [33]: 4.79 µM
CC50 [33, 43]: 81.3 µM
TGI ([33]; read-out: pTGI (converted)): 20.9 µM
GI50 [34]: 0.363 µM
CC50 [34, 43]: > 100 µM
TGI ([34]; read-out: pTGI (converted)): 1.38 µM
GI50 [35]: 3.02 µM
LC50 [35]: 58.9 µM
TGI ([35]; read-out: pTGI (converted)): 18.6 µM
GI50 [36]: 11.5 µM
LC50 (50% lethal concentration) [36]: > 100 µM
TGI ([36]; read-out: pTGI (converted)): 33.1 µM
GI50 [37]: 4.9 µM
LC50 [37]: > 100 µM
TGI ([37]; read-out: pTGI (converted)): 26.3 µM
GI50 [38]: 8.51 µM
LC50 [38]: > 100 µM
TGI ([38]; read-out: pTGI (converted)): 31.6 µM
GI50 [39]: 6.92 µM
LC50 [39]: 85.1 µM
TGI ([39]; read-out: pTGI (converted)): 25.7 µM
GI50 [40]: 5.89 µM
LC50 [40]: > 100 µM
TGI ([40]; read-out: pTGI (converted)): 50.1 µM
GI50 [41]: 6.31 µM
LC50 [41]: > 100 µM
TGI ([41]; read-out: pTGI (converted)): 38 µM
GI50 [42]: 3.39 µM
LC50 [42]: 33.1 µM
TGI ([42]; read-out: pTGI (converted)): 11 µM
